Reference: ChEMBL document CHEMBL4024796, “Phenylthiomethyl Ketone-Based Fragments Show Selective and Irreversible Inhibition of Enteroviral 3C Proteases” (J Med Chem, 2018)
pIC50, pKi: −log10 of the molar value. Each block holds one molecule with its values, some of them ahead of it. Calls of active or inactive are those of the source. The calls are words filed in the database; no cut-off is given here.

Key:
[1] = target: Genome polyprotein (Coxsackievirus B3 (strain Nancy)) (UniProt P03313); experiment: Irreversible inhibition of Coxsackievirus B3 C-terminal His6-tagged protease 3C expressed in Escherichia coli BL21(DE3) assessed as ratio of Kinact to Ki using N-Dabcyl-KTLEALFQGPPVYE-(Edans)-NH2 as substrate after 30 mins by fluorescence assay
Procedure, shortened: (§1)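 Same FRET assay (HEPES-NaOH 100 mM, EDTA 1 mM, Triton X 0.01%, pH 7.5; ex 355/em 538 nm; triplicates). kobs for irreversible inhibition obtained by fitting progress curves to [P]=vi/kobs(1−e^(−kobs·t)). kinact/KI taken from the slope of the linear portion of kobs versus inhibitor concentration.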
Target sequence in this assay (P03313 whole entry): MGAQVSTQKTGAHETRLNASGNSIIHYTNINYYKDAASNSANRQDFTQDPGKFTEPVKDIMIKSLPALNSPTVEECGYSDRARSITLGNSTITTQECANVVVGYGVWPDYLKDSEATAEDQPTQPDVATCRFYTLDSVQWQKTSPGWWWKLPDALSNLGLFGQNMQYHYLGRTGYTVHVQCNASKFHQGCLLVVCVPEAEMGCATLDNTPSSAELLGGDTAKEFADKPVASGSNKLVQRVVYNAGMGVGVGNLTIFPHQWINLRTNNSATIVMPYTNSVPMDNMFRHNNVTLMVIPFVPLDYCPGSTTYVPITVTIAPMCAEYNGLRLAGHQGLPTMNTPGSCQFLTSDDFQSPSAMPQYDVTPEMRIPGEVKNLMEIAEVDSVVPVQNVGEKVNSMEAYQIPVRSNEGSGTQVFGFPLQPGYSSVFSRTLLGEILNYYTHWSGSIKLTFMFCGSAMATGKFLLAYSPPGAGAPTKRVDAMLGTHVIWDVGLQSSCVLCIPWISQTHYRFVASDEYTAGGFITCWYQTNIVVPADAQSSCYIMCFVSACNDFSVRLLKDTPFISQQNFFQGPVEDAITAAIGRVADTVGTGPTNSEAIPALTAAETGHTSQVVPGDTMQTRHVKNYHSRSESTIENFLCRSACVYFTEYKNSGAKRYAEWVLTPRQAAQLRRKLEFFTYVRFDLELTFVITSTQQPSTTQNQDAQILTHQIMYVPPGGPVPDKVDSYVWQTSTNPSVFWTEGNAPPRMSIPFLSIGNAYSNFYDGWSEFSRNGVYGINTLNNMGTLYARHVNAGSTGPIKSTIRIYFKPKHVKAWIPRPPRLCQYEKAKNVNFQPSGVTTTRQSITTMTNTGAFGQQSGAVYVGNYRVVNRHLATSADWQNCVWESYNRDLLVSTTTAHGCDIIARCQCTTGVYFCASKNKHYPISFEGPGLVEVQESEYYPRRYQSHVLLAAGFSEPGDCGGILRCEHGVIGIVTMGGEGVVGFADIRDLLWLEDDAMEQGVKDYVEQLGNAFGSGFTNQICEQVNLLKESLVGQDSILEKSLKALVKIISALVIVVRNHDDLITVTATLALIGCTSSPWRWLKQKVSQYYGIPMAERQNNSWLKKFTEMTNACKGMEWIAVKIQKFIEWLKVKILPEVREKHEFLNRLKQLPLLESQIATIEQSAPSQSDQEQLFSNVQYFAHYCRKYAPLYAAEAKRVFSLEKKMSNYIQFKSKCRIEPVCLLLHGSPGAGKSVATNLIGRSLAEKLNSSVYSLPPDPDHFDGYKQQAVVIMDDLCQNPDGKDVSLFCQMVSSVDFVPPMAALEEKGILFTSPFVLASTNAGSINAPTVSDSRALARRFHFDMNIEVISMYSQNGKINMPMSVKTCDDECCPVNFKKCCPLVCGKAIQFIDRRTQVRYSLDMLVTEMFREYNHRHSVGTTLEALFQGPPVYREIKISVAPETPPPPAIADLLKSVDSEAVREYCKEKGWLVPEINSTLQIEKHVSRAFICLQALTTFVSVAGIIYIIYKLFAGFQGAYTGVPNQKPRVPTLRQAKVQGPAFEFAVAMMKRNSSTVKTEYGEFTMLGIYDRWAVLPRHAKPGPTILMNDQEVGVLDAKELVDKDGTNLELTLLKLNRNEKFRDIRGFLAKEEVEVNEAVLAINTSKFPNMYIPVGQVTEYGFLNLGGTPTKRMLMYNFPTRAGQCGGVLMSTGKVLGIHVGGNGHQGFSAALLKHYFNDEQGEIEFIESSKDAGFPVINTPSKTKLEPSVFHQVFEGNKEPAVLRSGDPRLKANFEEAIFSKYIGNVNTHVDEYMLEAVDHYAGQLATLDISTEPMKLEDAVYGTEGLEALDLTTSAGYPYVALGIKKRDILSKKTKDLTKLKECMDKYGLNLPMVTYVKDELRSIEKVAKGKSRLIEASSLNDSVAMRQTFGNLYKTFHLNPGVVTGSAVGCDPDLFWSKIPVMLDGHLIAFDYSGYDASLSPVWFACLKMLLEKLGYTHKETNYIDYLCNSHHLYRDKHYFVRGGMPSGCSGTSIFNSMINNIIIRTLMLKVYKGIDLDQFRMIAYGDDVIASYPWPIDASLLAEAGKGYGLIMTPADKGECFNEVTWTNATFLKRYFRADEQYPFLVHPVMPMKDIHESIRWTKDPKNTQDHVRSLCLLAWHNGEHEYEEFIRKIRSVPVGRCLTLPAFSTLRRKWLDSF

enterovirus D68 [2] = experiment: Irreversible inhibition of Enetrovirus D68 C-terminal His6-tagged protease 3C expressed in Escherichia coli BL21(DE3) assessed as ratio of Kinact to Ki using N-Dabcyl-KTLEALFQGPPVYE-(Edans)-NH2 as substrate after 30 mins by fluorescence assay; procedure, shortened: as §1
[3] = target: Genome polyprotein (Coxsackievirus B3 (strain Nancy)) (UniProt P03313); experiment: Inhibition of Coxsackievirus B3 C-terminal His6-tagged protease 3C expressed in Escherichia coli BL21(DE3) using N-Dabcyl-KTLEALFQGPPVYE-(Edans)-NH2 as substrate preincubated up to 60 mins followed by substrate addition by fluorescence assay; settings: TDE = time-dependent effect
Procedure, shortened: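 Enzyme and inhibitor (or DMSO) preincubated in assay buffer (HEPES-NaOH pH 7.5, EDTA, Triton X) for 60, 40, 20 or 0 min under a lid. Reaction started by FRET substrate addition and followed 60 min by fluorescence (ex 355/em 538 nm). Triplicates per incubation time. Relative activity calculated for every 5-min step of the reaction.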
Target sequence in this assay (P03313 whole entry): as above

enterovirus D68 [4] = experiment: Binding affinity to Enetrovirus D68 C-terminal His6-tagged protease 3C at Cys60 residue expressed in Escherichia coli BL21(DE3) assessed as adduct formation after 30 mins by fluorescence assay
enterovirus D68 [5] = experiment: Binding affinity to Enetrovirus D68 C-terminal His6-tagged protease 3C at Cys147 residue expressed in Escherichia coli BL21(DE3) assessed as adduct formation after 30 mins by fluorescence assay
[6] = Glutathione reactivity assessed as GSH-adduct formation after 2 to 24 hrs by LC-MS/MS analysis
Procedure, shortened: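 Inhibitor in DMSO at 2.5 mM, mixed with equimolar glutathione in assay buffer (100 mM HEPES-NaOH, 1 mM EDTA, 0.01% Triton X, pH 7.5). Held at room temperature for 2 h and 24 h, with an aliquot taken by LC/MS after each period. Controls for each inhibitor omitted glutathione.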

[7] = target: Genome polyprotein (Coxsackievirus B3 (strain Nancy)) (UniProt P03313); experiment: Inhibition of Coxsackievirus B3 C-terminal His6-tagged protease 3C expressed in Escherichia coli BL21(DE3) at 650 uM using N-Dabcyl-KTLEALFQGPPVYE-(Edans)-NH2 as substrate after 30 mins by fluorescence assay relative to control
Procedure, shortened: (§2)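 Enzyme added from 40 μM and substrate from 20 μM working solutions, inhibitor in DMSO, DMSO alone as control. Fluorescence read at ex 355/em 538 nm over 30 min, triplicates. Apparent IC50 from a Hill-type fit of initial velocities; kobs for covalent reversible inhibition from progress-curve fits.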
Target sequence in this assay (P03313 whole entry): as above

[8] = target: Genome polyprotein (Coxsackievirus B3 (strain Nancy)) (UniProt P03313); experiment: Inhibition of Coxsackievirus B3 C-terminal His6-tagged protease 3C expressed in Escherichia coli BL21(DE3) at 500 uM using N-Dabcyl-KTLEALFQGPPVYE-(Edans)-NH2 as substrate preincubated up to 60 mins followed by substrate addition by fluorescence assay; settings: TDE = time-dependent effect
Procedure, shortened: (§3)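 CVB3 3Cpro preincubated with inhibitor (or DMSO control) in 100 mM HEPES-NaOH pH 7.5, 1 mM EDTA, 0.01% Triton X, lid-covered, for 60, 40, 20 or 0 min. Substrate then added and reaction followed 60 min (ex 355/em 538 nm). Relative activity calculated per 5-min step versus control. Triplicates per incubation time.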
Target sequence in this assay (P03313 whole entry): as above

[9] = target: Genome polyprotein (Coxsackievirus B3 (strain Nancy)) (UniProt P03313); experiment: (§4) Inhibition of Coxsackievirus B3 C-terminal His6-tagged protease 3C expressed in Escherichia coli BL21(DE3) using N-Dabcyl-KTLEALFQGPPVYE-(Edans)-NH2 as substrate after 30 mins by fluorescence assay
Procedure, shortened: (§5)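 FRET cleavage assay in 100 mM HEPES-NaOH pH 7.5, 1 mM EDTA, 0.01% Triton X. Enzyme added from a 40 µM stock, substrate diluted to 20 µM before addition. Inhibitor in DMSO, DMSO alone as control. Fluorescence at 538 nm (ex 355 nm) over 30 min, triplicates. Apparent IC50 from nonlinear fit of vi/v0 = 1/(1+[I]/IC50)^h. Ki from koff/kon for covalent reversible binding.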
Target sequence in this assay (P03313 1541-1723 limits assumed): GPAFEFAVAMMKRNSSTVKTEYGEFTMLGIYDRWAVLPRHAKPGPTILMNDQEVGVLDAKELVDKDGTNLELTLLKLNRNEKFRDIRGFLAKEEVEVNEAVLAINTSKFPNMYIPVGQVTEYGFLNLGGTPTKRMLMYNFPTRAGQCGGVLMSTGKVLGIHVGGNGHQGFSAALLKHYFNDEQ

Genome polyprotein [10] = target: T1, Genome polyprotein (Coxsackievirus B3 (strain Nancy), UniProt P03313); experiment: as §4; procedure, shortened: as §5
T1 sequence (P03313 1541-1723 limits assumed): as above

[11] = Drug level in HEPES-NaOH buffer treated with 7,7-dimethyl-2,5-dioxo-5,6,7,8-tetrahydro-2H-chromene-3-carboxamide overnight by LC-MS analysis
[12] = Reversible inhibition of Enetrovirus D68 C-terminal His6-tagged protease 3C expressed in Escherichia coli BL21(DE3) using N-Dabcyl-KTLEALFQGPPVYE-(Edans)-NH2 as substrate after 30 mins by fluorescence assay; design: species or system enterovirus D68; procedure, shortened: as §2
Genome polyprotein [13] = target: T1, Genome polyprotein; experiment: Reversible inhibition of Coxsackievirus B3 C-terminal His6-tagged protease 3C expressed in Escherichia coli BL21(DE3) using N-Dabcyl-KTLEALFQGPPVYE-(Edans)-NH2 as substrate after 30 mins by fluorescence assay; procedure, shortened: as §5
[14] = Solubility of the compound; format: physicochemical
[15] = target: Genome polyprotein (Coxsackievirus B3 (strain Nancy)) (UniProt P03313); experiment: Inhibition of Coxsackievirus B3 C-terminal His6-tagged protease 3C expressed in Escherichia coli BL21(DE3) at 100 uM using N-Dabcyl-KTLEALFQGPPVYE-(Edans)-NH2 as substrate preincubated up to 60 mins followed by substrate addition by fluorescence assay; settings: TDE = time-dependent effect; procedure, shortened: as §3
Target sequence in this assay (P03313 whole entry): as the sequence (P03313 whole entry) above

[16] = target: Genome polyprotein (Coxsackievirus B3 (strain Nancy)) (UniProt P03313); experiment: Irreversible inhibition of Coxsackievirus B3 C-terminal His6-tagged protease 3C expressed in Escherichia coli BL21(DE3) after 60 mins by LC-MS analysis
Target sequence in this assay (P03313 whole entry): as above

[17] = target: Genome polyprotein (Coxsackievirus B3 (strain Nancy)) (UniProt P03313); experiment: Irreversible inhibition of Coxsackievirus B3 C-terminal His6-tagged protease 3C expressed in Escherichia coli BL21(DE3) assessed as protein-compound adduct formation after 60 mins by LC-MS analysis
[18] = target: Genome polyprotein (Coxsackievirus B3 (strain Nancy)) (UniProt P03313); experiment: Irreversible inhibition of Coxsackievirus B3 C-terminal His6-tagged protease 3C expressed in Escherichia coli BL21(DE3) assessed as thioether adduct formation after 60 mins by MALDi-TOF spectral analysis

Compound: NC(=O)c1cc(C(=O)CBr)cn1C/C=C/c1ccccc1
- Ratio [1]: 1710 M⁻¹ s⁻¹
- Ratio (enterovirus D68 [2]): 1210 M⁻¹ s⁻¹
- inhibition [3]: Tde
- Activity (enterovirus D68 [4]): Active
- Activity (enterovirus D68 [5]): Active
- Drug metabolism [6]: Metabolite detected

Compound: CC1(C)CC(=O)c2cc(C(N)=O)c(=O)oc2C1
- inhibition [7]: > 30%
- inhibition [8]: Tde
- inhibition [9]: Dose-dependent effect
- pIC50 (Genome polyprotein [10]): 3.45
- pKi (Genome polyprotein [10]): 3.41

Compound: CC1(C)CC(=O)c2cc(C(=O)O)c(=O)oc2C1
- Drug metabolism [11]: Metabolite detected

Compound: NC(=O)c1cc(C(=O)CSc2ccccc2)cn1C/C=C/c1ccccc1
- Ratio [1]: 54.4 M⁻¹ s⁻¹
- Ratio (enterovirus D68 [2]): 160 M⁻¹ s⁻¹
- inhibition [3]: Tde
- Activity (enterovirus D68 [5]): Active
- Drug metabolism [6]: Metabolite detected

Compound: CC(=O)c1cc(C(N)=O)n(C/C=C/c2ccccc2)c1
- pKi [12]: 3.37
- pKi (Genome polyprotein [13]): 3.71
- inhibition [3]: Tde

Compound: NC(=O)c1cc(C(=O)C(Sc2ccccc2)Sc2ccccc2)cn1C/C=C/c1ccccc1
- pKi (Genome polyprotein [13]): 3.57
- inhibition [3]: Tde

Compound: NC(=O)n1cc(C(=O)c2cc(O)ccc2Cl)cn1
- solubility [14]: Insoluble

Compound: Cn1cc(C(=O)CSc2ccccc2)cc1C(N)=O
- inhibition [7]: Active
- inhibition [15]: Tde
- inhibition [9]: Dose-dependent effect
- Ratio [1]: 16.8 M⁻¹ s⁻¹
- Ratio (enterovirus D68 [2]): 21.3 M⁻¹ s⁻¹
- inhibition [16]: Active
- inhibition [17]: Active
- inhibition [18]: Active
- Activity (enterovirus D68 [5]): Active

Compound: O=C(CSc1ccccc1)c1ccccc1
- inhibition [7]: inactive

The remaining lines, values ahead:

- inhibition [7]: < 20%
Compound: Cn1cc(C(=O)CSc2nnnn2C)cc1C(N)=O

- inhibition [7]: inactive
Compound: Cc1ccc2[nH]c(C)c(C(=O)CSc3ccccc3)c2c1

- inhibition [7]: < 20%
Compound: CC(=O)c1c(C)[nH]c(C(N)=O)c1C

- inhibition [7]: < 20%
Compound: Cn1cc(C(=O)Cn2cccc(C(F)(F)F)c2=O)cc1C(N)=O
